# Experimental data taken from ChEMBL document CHEMBL4152240, “Synthesis, cytotoxicity and structure-activity relationship of indolizinoquinolinedione derivatives as DNA topoisomerase IB catalytic inhibitors” (2018).
# Activity calls are given as the source filed them. The rule behind the calls is not given here.
# Tests used:
# HCT-116 [1] = experiment: Induction of apoptosis in human HCT116 cells assessed as viable cells at 3 uM after 12 hrs by annexin V-FITC/propidium iodide staining-based flow cytometric method (reference value: 97.60 to 98.95%); assay type: functional; conditions: HCT-116, 12 h, read-out: Activity
# CCRF-CEM = experiment: Cytotoxicity against human CCRF-CEM cells assessed as growth inhibition after 72 hrs by MTT assay; assay type: functional
# Summary of the method: (§1)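 Five-dose MTT growth assay, compounds predissolved in DMSO, 72 h exposure at 37 C. Cells kept in RPMI-1640 or DMEM, 37 C, 5% CO2, passage 3-6. MTT (1 mg/mL in PBS) added for 4 h, formazan dissolved in DMSO, OD 570 nm. GI50 (50% growth inhibition) by nonlinear regression. Means ± SD, at least three repeats.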
# HCT-116 [2] = experiment: Induction of apoptosis in human HCT116 cells assessed as viable cells at 9 uM after 12 hrs by annexin V-FITC/propidium iodide staining-based flow cytometric method (reference value: 97.60 to 98.95%); assay type: functional; conditions: HCT-116, 12 h, read-out: Activity
# HCT-116 [3] = experiment: Induction of apoptosis in human HCT116 cells assessed as late apoptotic cells at 1 uM after 12 hrs by annexin V-FITC/propidium iodide staining-based flow cytometric method (reference value: 0.34 to 0.81%); assay type: functional
# [4] = biological target: T1, Topoisomerase I (Bos taurus) (UniProt Q2HPH0); experiment: Inhibition of calf thymus TOP1-mediated relaxation of supercoiled pBR322 DNA at 25 uM after 30 mins by agarose gel electrophoresis relative to camptothecin
# T1 sequence (whole entry): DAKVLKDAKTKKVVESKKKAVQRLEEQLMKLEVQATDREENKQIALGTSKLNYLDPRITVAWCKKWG
# Summary of the method: (§2)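 0.5 µg supercoiled pBR322 in buffer (10 mM Tris-HCl pH 7.5, 50 mM KCl, 5 mM MgCl2, BSA, DTT) with 1 unit calf thymus TOP1, with or without compound (0.2-125 µM), 30 min at 37 C. Run on 0.8% agarose/TBE at 4.6 V/cm for 1.5 h, gel red stained. Activity graded in bands (e.g. +++ 81-120%). At least two independent repeats.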
# HCT-116 [5] = experiment: Induction of apoptosis in human HCT116 cells assessed as early apoptotic cells at 9 uM after 12 hrs by annexin V-FITC/propidium iodide staining-based flow cytometric method (reference value: 0.47 to 1.19%); assay type: functional
# DNA [6] = experiment: Induction of unwinding effect of Escherichia coli supercoiled pBR322 DNA at 1 to 9 uM preincubated with DNA for 10 mins followed by excess calf thymus TOP1 addition and measured after 30 mins by agarose gel electrophoresis; assay type: nucleic-acid assay
# Summary of the method: (§3)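 Compound (1, 3, 9 µM) preincubated with pBR322 DNA, supercoiled or relaxed, at room temperature for 10 min. Excess TOP1 then added and incubated 30 min at 37 C. Stopped with SDS/proteinase K. Ethidium bromide (0.3-1.2 mg/L) as positive control. Run on 0.8% agarose in TBE at 4.6 V/cm for 1.5 h, stained with gel red, UV visualized.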
# HCT-116 [7] = experiment: Induction of apoptosis in human HCT116 cells assessed as early apoptotic cells at 1 uM after 12 hrs by annexin V-FITC/propidium iodide staining-based flow cytometric method (reference value: 0.47 to 1.19%); assay type: functional
# [8] = biological target: T1, Topoisomerase I (Bos taurus); experiment: Inhibition of calf thymus TOP1-mediated relaxation of supercoiled pBR322 DNA after 30 mins by agarose gel electrophoresis; summary of the method: as §2
# A549 = experiment: Cytotoxicity against human A549 cells assessed as growth inhibition after 72 hrs by MTT assay; assay type: functional; conditions: A549, 72 h; summary of the method: as §1
# [9] = biological target: T1, Topoisomerase I (Bos taurus); experiment: Inhibition of calf thymus TOP1-mediated relaxation of supercoiled pBR322 DNA at 125 uM after 30 mins by agarose gel electrophoresis relative to control; summary of the method: as §2
# HCT-116 [10] = experiment: Induction of apoptosis in human HCT116 cells assessed as late apoptotic cells at 3 uM after 12 hrs by annexin V-FITC/propidium iodide staining-based flow cytometric method (reference value: 0.34 to 0.81%); assay type: functional
# DNA [11] = experiment: Induction of unwinding effect of Escherichia coli relaxed pBR322 DNA at 1 to 9 uM preincubated with DNA for 10 mins followed by excess calf thymus TOP1 addition and measured after 30 mins by agarose gel electrophoresis; assay type: nucleic-acid assay; summary of the method: as §3
# HCT-116 [12] = experiment: Cytotoxicity against human HCT116 cells assessed as growth inhibition after 72 hrs by MTT assay; assay type: functional; conditions: HCT-116, 72 h; summary of the method: as §1
# Huh-7 = experiment: Cytotoxicity against human HuH7 cells assessed as growth inhibition after 72 hrs by MTT assay; assay type: functional; conditions: Huh-7, 72 h; summary of the method: as §1
# HCT-116 [13] = experiment: Induction of apoptosis in human HCT116 cells after 12 hrs by annexin V-FITC/propidium iodide staining-based flow cytometric method; assay type: functional, cell-based
# HCT-116 [14] = experiment: Induction of apoptosis in human HCT116 cells assessed as viable cells at 1 uM after 12 hrs by annexin V-FITC/propidium iodide staining-based flow cytometric method (reference value: 97.60 to 98.95%); assay type: functional; conditions: HCT-116, 12 h, read-out: Activity
# DU-145 = experiment: Cytotoxicity against human DU145 cells assessed as growth inhibition after 72 hrs by MTT assay; assay type: functional; conditions: DU-145, 72 h; summary of the method: as §1
# HCT-116 [15] = experiment: Induction of apoptosis in human HCT116 cells assessed as late apoptotic cells at 9 uM after 12 hrs by annexin V-FITC/propidium iodide staining-based flow cytometric method (reference value: 0.34 to 0.81%); assay type: functional
# HCT-116 [16] = experiment: Induction of apoptosis in human HCT116 cells assessed as early apoptotic cells at 3 uM after 12 hrs by annexin V-FITC/propidium iodide staining-based flow cytometric method (reference value: 0.47 to 1.19%); assay type: functional
# MCF7 = experiment: Cytotoxicity against human MCF7 cells assessed as growth inhibition after 72 hrs by MTT assay; assay type: functional; conditions: MCF7, 72 h
# Summary of the method: (§4)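 MTT growth assay in drug-resistant sublines and parental lines. HCT116-siTop1 was made by transfecting HCT116 with shRNA vectors expressing TOP1 siRNA. MCF-7, HepG2 and their ADR-resistant lines were gifts. Five-dose DMSO-predissolved compounds for 72 h at 37 C, then MTT 4 h, DMSO solubilization, OD 570 nm. GI50 by nonlinear regression. At least three repeats.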
# [17] = Resistance ratio of GI50 for human MCF7/ADR cells to GI50 for human MCF7 cells; assay type: functional
# Summary of the method: (§5)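 Resistance ratio: the GI50 in the resistant or TOP1-knockdown subline divided by the GI50 in the matching parental line.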
# [18] = Resistance ratio of GI50 for human HepG2/ADR cells to GI50 for human HepG2 cells; assay type: functional; summary of the method: as §5
# [19] = Resistance ratio of GI50 for human HCT116 cells expressing TOP1 siRNA to GI50 for human HCT116 cells; assay type: functional; summary of the method: as §5
# [20] = Cytotoxicity against human RC0.1 cells assessed as growth inhibition after 72 hrs by MTT assay; assay type: functional
# HepG2 = experiment: Cytotoxicity against human HepG2 cells assessed as growth inhibition after 72 hrs by MTT assay; assay type: functional; conditions: HepG2, 72 h; summary of the method: as §4
# [21] = Resistance ratio of GI50 for human RC0.1 cells to GI50 for human DU145 cells; assay type: functional
# HCT-116 [22] = experiment: Cytotoxicity against human HCT116 cells expressing TOP1 siRNA assessed as growth inhibition after 72 hrs by MTT assay; assay type: functional; conditions: HCT-116, 72 h; summary of the method: as §4
# NCI/ADR-RES = experiment: Cytotoxicity against human MCF7/ADR cells assessed as growth inhibition after 72 hrs by MTT assay; assay type: functional; summary of the method: as §4
# [23] = Cytotoxicity against human HepG2/ADR cells assessed as growth inhibition after 72 hrs by MTT assay; assay type: functional; conditions: HepG2, 72 h; summary of the method: as §4
# DNA [24] = experiment: Induction of unwinding effect of Escherichia coli supercoiled pBR322 DNA at 0.3 to 1.2 mg/L preincubated with DNA for 10 mins followed by excess calf thymus TOP1 addition and measured after 30 mins by agarose gel electrophoresis; assay type: nucleic-acid assay
# Summary of the method: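 Supercoiled or relaxed pBR322 DNA was preincubated with ethidium bromide (0.3, 0.6, 1.2 mg/L, positive control) for 10 min at room temperature. Excess TOP1 was then added for 30 min at 37 °C. The reaction was stopped with SDS/proteinase K, run on 0.8% agarose in TBE at 4.6 V/cm for 1.5 h, then gel-red stained and UV imaged.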
# [25] = biological target: T1, Topoisomerase I (Bos taurus); conditions: 0.2 to 1 uM
Structure (SMILES),viability at 3 µM (HCT-116 [1]) [%],GI50 (CCRF-CEM) [nM],viability at 9 µM (HCT-116 [2]) [%],Activity (HCT-116 [3]) [%],inhibition [4] [%],Activity (HCT-116 [5]) [%],Activity (DNA [6]),Activity (HCT-116 [7]) [%],inhibition [8],GI50 (A549) [nM],inhibition [9] [%],Activity (HCT-116 [10]) [%],Activity (DNA [11]),GI50 (HCT-116 [12]) [nM],GI50 (Huh-7) [nM],Activity (HCT-116 [13]),viability at 1 µM (HCT-116 [14]) [%],GI50 (DU-145) [nM],Activity (HCT-116 [15]) [%],Activity (HCT-116 [16]) [%],also measured
O=C1c2cccnc2C(=O)c2c1c(C(=O)OCCN1CCCCC1)c1c(F)cccn21,86.9,380,57.1,2.39,> 121,2.47,inactive,2.12,Dose-dependent effect,290,100,10.47,inactive,25,59,Dose-dependent effect,95.2,91,38.17,1.26,–
O=C1c2cccnc2C(=O)c2c1c(C(=O)OCCN1CCCC1)c1c(F)cccn21,86,790,51.3,1.17,> 121,10.17,inactive,0.79,Dose-dependent effect,60,100,8.5,inactive,23,120,Dose-dependent effect,97.7,82,32.1,1.69,GI50 (MCF7): 89 nM; RatioGI50 [17]: 1.1; RatioGI50 [18]: 7.5; RatioGI50 [19]: 6.5; GI50 [20]: 2940 nM; GI50 (HepG2): 51 nM; RatioGI50 [21]: 36.8; GI50 (HCT-116 [22]): 150 nM; GI50 (NCI/ADR-RES): 97 nM; GI50 [23]: 380 nM
CC[n+]1c(-c2ccccc2)c2cc(N)ccc2c2ccc(N)cc21,–,–,–,–,–,–,–,–,–,–,–,–,–,–,–,–,–,–,–,–,Activity (DNA [24]): Active
O=C1c2cccnc2C(=O)c2c1c(C(=O)OCCCN1CCCCC1)c1c(F)cccn21,79,350,61.7,3.98,> 121,4.73,inactive,2.14,Dose-dependent effect,72,100,16.74,inactive,27,120,Dose-dependent effect,93.4,210,31.59,2.5,–
CC[C@@]1(O)C(=O)OCc2c1cc1n(c2=O)Cc2cc3ccccc3nc2-1 [CAMPTOTHECIN],–,2,–,–,–,–,–,–,–,3,58,–,–,–,6,–,–,19,–,–,GI50 [20]: 7530 nM; inhibition [25]: Active
